Experiments:
[1] = biological target: human serum albumin (HSA) (Homo sapiens, UniProt P02768); experiment: Binding of nucleotides to human serum albumin by native ESI-FT-ICR MS
Summary of the method: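 Commercial HSA buffer-exchanged five times into 10 mM NH4Ac (pH 6.0) on a 30k membrane filter. Purified HSA (3 μM) mixed with varying nucleotide concentrations in 10 mM NH4Ac and infused at 5 μL∙min−1 in native positive-mode ESI-FT-ICR MS, m/z 1000–5000, 200 scans combined. Free HSA to complex intensity ratios taken from deconvoluted 17+ to 19+ charge states; KD by nonlinear regression.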

[2] = Degradation in liver homogenate on ice and at room temperature; format: in vitro ADME, mouse; conditions: both on ice and at room temperature; Fig. 4a

Sequence of human serum albumin (HSA) (P02768 25-609): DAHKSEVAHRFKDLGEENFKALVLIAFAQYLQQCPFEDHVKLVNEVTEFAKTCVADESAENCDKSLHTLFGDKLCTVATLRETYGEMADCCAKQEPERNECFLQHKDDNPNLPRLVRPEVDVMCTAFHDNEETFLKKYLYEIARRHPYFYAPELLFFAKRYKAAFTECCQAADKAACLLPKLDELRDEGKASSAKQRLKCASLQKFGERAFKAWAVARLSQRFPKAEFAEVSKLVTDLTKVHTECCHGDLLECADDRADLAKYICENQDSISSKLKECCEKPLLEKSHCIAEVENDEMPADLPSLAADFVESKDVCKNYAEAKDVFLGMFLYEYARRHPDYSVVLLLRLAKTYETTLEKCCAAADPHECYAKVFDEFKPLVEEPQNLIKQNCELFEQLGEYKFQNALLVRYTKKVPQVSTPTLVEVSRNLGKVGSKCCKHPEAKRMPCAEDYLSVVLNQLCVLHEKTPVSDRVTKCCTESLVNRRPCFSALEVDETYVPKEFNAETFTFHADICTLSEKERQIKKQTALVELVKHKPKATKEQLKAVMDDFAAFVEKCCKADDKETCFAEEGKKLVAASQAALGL

Structure (SMILES)	Kd [1] [µM]	degradation in bio-sample without stabilizer [2]
Nc1ncnc2c1ncn2[C@@H]1O[C@H](COP(=O)(O)OP(=O)(O)OP(=O)(O)O)[C@@H](O)[C@H]1O [ATP, Adenosine triphosphate]	0.471 ± 0.0238	–
CCC(CC)COC(=O)[C@H](C)N[P@](=O)(OC[C@H]1O[C@@](C#N)(c2ccc3c(N)ncnn23)[C@H](O)[C@@H]1O)Oc1ccccc1 [RDV, Remdesivir]	–	almost completely degraded in 5 min
O=c1ccn([C@@H]2O[C@H](COP(=O)(O)OP(=O)(O)OP(=O)(O)O)[C@@H](O)[C@H]2O)c(=O)[nH]1 [UTP, uridine triphosphate]	6.79 ± 0.333	–
